Dynein cargo inh: dynein cargo transport inhibition. z-score, hits read low. hit rate 0.47% among 220,000. 3617.4 mouse cells, GR-EGFP nuclear translocation imaging; test concentration mostly 20 µM; stimulated with dexamethasone, 1 µM; active compounds read low;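 active = plate z-score of nuclear minus cytoplasmic receptor signal below a set negative limit, without overly bright fluorescence or cell loss, cut at about -3.5 in these data, passing the limit was not always enough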;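 note: z-score of nuclear minus cytoplasmic ring GR-EGFP intensity difference per well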
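Buffer or medium: tetracycline-free induction medium containing charcoal-stripped FBS / Reagent: dexamethasone agonist, 1.0 µM final, for 30 min / Technique: automated 10x imaging of fixed Hoechst-stained cells / Times: induction 48 h, compound 1 h, agonist 30 min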
Insulin prom inh: TRM-6 insulin promoter activity inhibition | TRM-6 cells, insulin promoter-eGFP reporter, imaging; reporter expression induced with tamoxifen | inhibition, % at 2 µM | hit rate 0.9% among 130,000 | AID 1273;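 active = inhibition above the mean plus 3 SD, with well images judged a real hit on visual review, cut at about 60% in these data, passing the limit was not always enough; inconclusive = inhibition over the cutoff but images rejected on review; inactive = inhibition not above the cutoff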
Autophagy mod: alters autophagy in cells | MEF GFP-LC3 puncta imaging; test concentration mostly 10 µM | calls only at 10 µM (by protocol) | hit rate 0.98% among 190,000 | AID 463193;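 active = percentage of spot-positive cells more than 3 SD above its plate mean, without a fluorescence outlier flag or 80% toxicity; inconclusive = no clear call, values can overlap the other calls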
Ins promoter up: MIN6 insulin promoter up-regulation; MIN6 insulin promoter-GFP reporter, high-content imaging; active compounds read high; z-score at 5 µM; hit rate 0.3% among 190,000; AID 1625;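 active = z-score above 3 at 5 µM with at least 500 cells counted in the well; inconclusive = wells under 500 cells, flagged as cytotoxic or low count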
Dynein confirm: dynein cargo transport inhibition, confirmation; shares compounds with Dynein cargo inh; 3617.4 GR-EGFP nuclear translocation imaging, dexamethasone-induced; calls only at 20 µM; hit rate 69% among 1,000;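 active = inhibition of receptor movement into the nucleus at or above a set limit in both runs, with normal cell brightness and cell count; inconclusive = limit reached in only one run, brightness and count normal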;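 note: dexamethasone at 1 µM final in well for 30 min; nuclear minus cytoplasmic GR-EGFP mean intensity difference in channel 2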
Hits are given with their value; i = inactive; ? = inconclusive; nt = no result shown; + = active, no number. This is a sample that favours compounds with a hit; in the whole collection about 2% have one here.

SMILES	Dynein cargo inh	Insulin prom inh	Autophagy mod	Ins promoter up	Dynein confirm
Cc1cccc(CS(=O)(=O)c2nnc([C@H](Cc3ccccc3)NC(=O)OC(C)(C)C)o2)c1	-4.9	i	i	i	i
COc1ccc(NC(=O)CCc2nc3ccccc3s2)c(OC)c1	-5.7	nt	i	i	i
O=c1c(Cl)cc(Cl)nn1-c1ccccc1	-3.5	nt	i	i	+
Cc1cc(C)nc(SC2=CS(=O)(=O)c3ccccc32)n1	i	i	i	nt	nt
O=C(/C(=C/c1ccc(Cl)cc1)c1nc2ccccc2[nH]1)c1ccccc1	-4.7	nt	i	i	+
O=C(NC(C(=O)N/N=C/c1ccccn1)c1n[nH]c(=O)c2ccccc12)c1ccccc1 (stereo not drawn)	i	nt	nt	i	nt
c1ccc(Cn2nnc3c(NCC4CCCO4)nc(C4CC4)nc32)cc1 (stereo not drawn)	i	i	i	i	nt
Cc1cc(C(=O)CSc2nnnn2C)c(C)n1CCc1ccc(F)cc1	i	i	i	i	nt
COc1ccc(N(C(=O)CCl)C(C(=O)NCCc2ccccc2)c2cccs2)cc1Cl (stereo not drawn)	-4.8	i	i	i	+
COC(=O)CS(=O)(=O)c1nnc([C@H](Cc2ccccc2)NC(=O)OC(C)(C)C)o1	-3.9	70	i	i	+
Cn1c(=O)c(Nc2ccc(Cl)cc2)c2c3c(cccc31)C(=O)c1ccccc1-2	i	nt	+	15	+
Cc1nn(CC(=O)Nc2cccnc2)c(C)c1[N+](=O)[O-]	i	nt	i	i	nt
CCCc1nn(C)c2c(=O)[nH]c(-c3cc(S(=O)(=O)NC)ccc3OCC)nc12	i	nt	nt	i	nt
NC(=O)c1oc2ccccc2c1NC(=O)C1COc2ccccc2O1 (stereo not drawn)	i	nt	i	i	nt
Cc1ccc(S(=O)(=O)NCCC(=O)OCC(=O)Nc2cccc(S(=O)(=O)NC3=NCCCCC3)c2)cc1	i	i	i	i	nt
O=S1(=O)CCC(NC(=S)SCCOc2ccccc2)C1 (stereo not drawn)	-3.9	nt	i	i	+
O=C(c1cc(=O)[nH]c2ccccc12)N1CCN(c2ccccc2)CC1	i	nt	nt	i	nt
COc1cccc(N=C2SC(CC(=O)Nc3ccccc3)C(=O)N2Cc2ccccn2)c1 (stereo not drawn)	i	nt	i	i	nt
Cc1cc(C)nc(NC(=O)c2ccc(COc3ccccc3Cl)cc2)c1	i	i	i	i	nt
Cc1cc(C)nc(S/C=C/C(=O)c2ccccc2F)n1	-3.7	nt	nt	i	+
OCCN1CCN(c2cc(C(F)(F)F)nc3c(F)cccc23)CC1	i	nt	nt	i	nt
COc1ccc(N(C(=O)CCl)C(C(=O)NC2CCCCC2)c2cccnc2)cc1 (stereo not drawn)	-5.4	i	i	nt	+
CC1=C/C(=N\NC(=S)Nc2cccnc2)CC(C)(C)C1	i	nt	i	i	nt
COC(=O)c1cc(=O)n(Cc2ccc3c(c2)OCO3)c(=Nc2ccc(F)c(Cl)c2)s1	-3.6	nt	i	i	+
N#C/C(C(=O)c1ccccc1)=C1/SC=C(N)N1c1ccccc1	i	i	i	6	i
SMILES	Dynein cargo inh	Insulin prom inh	Autophagy mod	Ins promoter up	Dynein confirm
Nc1c(C(=O)c2ccccc2)sc2nsc(SCCN3CCCC3)c12	i	nt	nt	nt	i
CCCn1nc([N+](=O)[O-])c(C(C#N)c2nc3ccccc3s2)c(Cl)c1=O (stereo not drawn)	-5.1	i	i	i	+
CC(CCc1ccccc1)NCC(O)COc1ccccc1 (stereo not drawn)	i	nt	i	i	nt
Cc1ccc(CSc2nnc(CNc3ccc(F)cc3)o2)cc1	i	i	i	i	nt
COc1n[nH]c(C(=O)Nc2nc3ccccc3s2)c1[N+](=O)[O-]	i	nt	i	i	nt
CC(C)CNC(=O)c1c2c(nc3ccccc13)-c1ccccc1CC2	i	i	i	nt	nt
COCc1cc(S(=O)c2ccc(Cl)cc2)nc(C)n1 (stereo not drawn)	-4.5	nt	i	i	+
O=C(NCCCN1CCCCCC1)c1ccc2c(Cl)c3c(nc2c1)CCCC3	-3.7	i	i	i	+
CC(C)Cc1cc(CN2CCC(CO)(Cc3ccccc3)CC2)[nH]n1	i	nt	nt	i	nt
O=C(NC1CCCCC1)C(c1cccnc1)N(C(=O)CCl)c1ccc(F)cc1 (stereo not drawn)	-4.4	nt	i	nt	+
COC(=O)Cn1c2ccc(OC)cc2c2nc(C)sc21	i	nt	nt	i	nt
CC(C)CCN(C(=S)NC(=O)C1CCCCC1)c1c(N)n(Cc2ccccc2)c(=O)[nH]c1=O	i	i	i	i	nt
N#CCCn1cc(C=C(C#N)C#N)c(-c2ccc(-c3ccccc3)cc2)n1	-4.1	i	i	i	?
CC1CCN(CCCNC(=O)c2ccc3c(Cl)c4c(nc3c2)CCCC4)CC1	-5	nt	nt	i	+
Cc1cc(Sc2ncnc(N)c2[N+](=O)[O-])ncn1	-5.7	nt	i	i	+
CN(C)S(=O)(=O)c1ccc(-c2csc(N/N=C/c3ccc(O)cc3)n2)cc1	i	nt	nt	?	nt
Cc1ccc(S(=O)(=O)/N=c2\ccc(Cl)cn2C(F)F)cc1	-3.8	i	i	nt	i

Source: PubChem
